# ChEMBL document CHEMBL1156719, “Synthesis and structure-activity relationship studies of theophylline analogs on population responses in the rat hippocampus in vitro” (Bioorg Med Chem, 2008)
# Legend:
# Hippocampus [1] = assay: Cognitive enhancing effect in Sprague-Dawley rat hippocampal CA1 region assessed as increase in amplitude of populations spikes at 1 uM; format: functional
# Summary of the method: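 Male Sprague-Dawley rats (75–150 g) anesthetized with halothane and decapitated. 400 µm coronal hippocampal slices cut in ice-cold carbogenated aCSF, then held 1 h at room temperature. Extracellular field recording of evoked population spikes in CA1. After at least 15 min of stable baseline, analogs (10 mM DMSO stocks, diluted ≥1000-fold in aCSF) were bath-perfused. Amplitude normalized to the mean of 4–5 pre-drug responses.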
# Hippocampus [2] = assay: Cognitive enhancing effect in Sprague-Dawley rat hippocampal CA1 region assessed as increase in amplitude of populations spikes at 10 uM; format: functional
# Summary of the method: (§1)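 Male Sprague–Dawley rats (75–150 g) were halothane-anesthetized and decapitated. Coronal hippocampal slices were cut in ice-cold carbogenated aCSF and rested 1 h at room temperature. Extracellular field PS were recorded in CA1 after at least 15 min of stable baseline. Compound (10 mM DMSO stock, diluted ≥1000-fold in aCSF) was bath-perfused, then washed out. Amplitude was normalized to the mean of 4–5 pre-drug responses; mean ± SE, paired t-test.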
# Hippocampus [3] = assay: Decrease in amplitude of populations spikes in Sprague-Dawley rat hippocampal CA1 region at 10 uM; format: functional; parameters: scale not given: the % may be the effect or the level left; summary of the method: as §1
# Hippocampus [4] = assay: Decrease in amplitude of populations spikes in Sprague-Dawley rat hippocampal CA1 region at 10 uM after 10 mins of compound wash out; format: functional; parameters: scale not given: the % may be the effect or the level left; summary of the method: as §1
# Hippocampus [5] = assay: Decrease in amplitude of populations spikes in Sprague-Dawley rat hippocampal CA1 region; format: functional, tissue-based; summary of the method: as §1
# Hippocampus [6] = assay: Cognitive enhancing effect in Sprague-Dawley rat hippocampal CA1 region assessed as increase in amplitude of populations spikes at 10 uM in presence of CGP-55845 relative to basal level; format: functional
# Summary of the method: (§2)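 CA1 field PS were recorded extracellularly in coronal hippocampal slices from male Sprague–Dawley rats (75–150 g), kept in carbogenated aCSF. Receptor antagonists (d-tubocurarine, atropine, CGP55845 or 8-cyclopentyl-theophylline) were bath-perfused together with the compound, which was diluted ≥1000-fold from a 10 mM DMSO stock. PS amplitude was normalized to the mean of 4–5 responses before drug; mean ± SE, Student's t-test.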
# Hippocampus [7] = assay: Cognitive enhancing effect in Sprague-Dawley rat hippocampal CA1 region assessed as increase in amplitude of populations spikes at 10 uM in presence of CPT relative to basal level; format: functional; summary of the method: as §2
# Hippocampus [8] = assay: Cognitive enhancing effect in Sprague-Dawley rat hippocampal CA1 region assessed as increase in amplitude of populations spikes at 100 uM; format: functional
# Hippocampus [9] = assay: Cognitive enhancing effect in Sprague-Dawley rat hippocampal CA1 region assessed as increase in amplitude of populations spikes at 10 uM after 20 mins of compound wash out; format: functional; summary of the method: as §1
# Hippocampus [10] = assay: Cognitive enhancing effect in Sprague-Dawley rat hippocampal CA1 region assessed as increase in amplitude of populations spikes; format: functional, tissue-based; summary of the method: as §1
# Hippocampus [11] = assay: Cognitive enhancing effect in Sprague-Dawley rat hippocampal CA1 region assessed as increase in amplitude of populations spikes at 10 uM in presence of atropine; format: functional; summary of the method: as §2
# Hippocampus [12] = assay: Cognitive enhancing effect in Sprague-Dawley rat hippocampal CA1 region assessed as amplitude of populations spikes at 10 uM in presence of d-tubocurarine; format: functional; summary of the method: as §2
structure (smiles),measurement,setting,value
C[C@H](NC[C@H](O)CP(=O)(O)Cc1ccccc1)c1ccc(Cl)c(Cl)c1,Activity,Hippocampus [1],53.8%
Cn1c(=O)c2c(ncn2CCCC(=O)N2CCCC2=O)n(C)c1=O,Activity,Hippocampus [2],6.4%
Cn1c(=O)c2c(ncn2CCC(=O)N2CCCCCC2=O)n(C)c1=O,Activity,Hippocampus [2],40.9%
Cn1c(=O)c2c(ncn2CCCC(=O)N2CCCCC2=O)n(C)c1=O,Activity,Hippocampus [3],-25.9%
same,Activity,Hippocampus [4],91.1%
same,Activity,Hippocampus [5],Dose-dependent effect
same,EC50,Hippocampus [5],0.06 µM
same,Activity,Hippocampus [6],10.6%
same,Activity,Hippocampus [7],-27.6%
COc1cc2c3cc1Oc1cc(ccc1O)C[C@@H]1c4c(cc(OC)c(O)c4Oc4ccc(cc4)C[C@@H]3N(C)CC2)CC[N+]1(C)C.[Cl-],Activity,Hippocampus [8],1.8%
Cn1c(=O)c2c(ncn2CC(=O)N2CCCCCC2=O)n(C)c1=O,Activity,Hippocampus [2],42.4%
CC[C@@]1(O)C(=O)OCc2c1cc1n(c2=O)Cc2cc3ccccc3nc2-1 [CAMPTOTHECIN],Activity,Hippocampus [1],51.6%
Cn1c(=O)c2c(ncn2CCCC(=O)N2CCCCCC2=O)n(C)c1=O,Activity,Hippocampus [2],56.5%
same,Activity,Hippocampus [9],45.8%
same,Activity,Hippocampus [10],Dose-dependent effect
same,EC50,Hippocampus [10],2 µM
same,Activity,Hippocampus [11],0.2%
same,Activity,Hippocampus [12],-2.5%
same,Activity,Hippocampus [6],32.7%
same,Activity,Hippocampus [7],47.9%
Cn1c(=O)c2c(ncn2CC(=O)N2CCCC2=O)n(C)c1=O,Activity,Hippocampus [2],6.4%
